Bioassay records: PubChem, several laboratories
The list is not random: actives were taken first. Their share in the collection is about 0.8%.
mHtt clearance – mutant huntingtin protein clearance. HeLa Exon1htt(103Q)mCFP, aggregate imaging; zero = plate's median compound well. inhibition, % at 1.5 µM. 0.42% of 47,000 active;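 active = inhibition of aggregate fluorescence above about 70%, also judged a hit by eye on the cell image, limit read from the data, passing the limit was not always enough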;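 note: cells exposed to compound for three days before fixation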
C1s inh – blocks human complement C1s protease activity; P09871; purified C1s, fluorogenic AMC substrate, pooled mixtures; mean inhibition % of two 10-compound mixtures (stronger effect = higher value), % at 5 µM (by protocol); 0.16% of 62,000 active;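 active = inhibition above 20% in each of the two 10-compound mixture wells holding the compound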
AP complement – orthogonal test for alternative complement pathway inhibitors; 0.08% of 62,000 active; AID 1235; Human serum alternative complement pathway, LPS-coated ELISA, C3 deposition; tested in compound mixtures; inhibition, % at 5 µM;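 active = inhibition above 30% in each of the two pooled mixtures holding the compound, so the lower value exceeds 30%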
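Test system: human serum complement alternative pathway, C3 deposition onto LPS / Medium: Mg2+-EGTA GVB++ buffer containing human serum at 1:15 dilution / Probe or stimulus: Plate-bound LPS / Times: 1 h at 37 °C / Signal: ELISA with HRP anti-human C3 antibody, TMB substrate, absorbance 450 nm / Measure: percent inhibition / Repeats: two pool placements per compound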
Cathepsin G inh – blocks human cathepsin G enzyme activity; P08311; purified enzyme, AMC-tetrapeptide fluorescence, pooled mixtures; inhibition, % at 5 µM (by protocol); 0.2% of 62,000 active; AID 581;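 active = inhibition above 20% in each of the two mixture wells holding the compound; inactive = inhibition of 20% or less in either well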
FXIIa inh mix – blocks human factor XIIa in pooled compound mixtures | P00748 | purified FXIIa, fluorogenic substrate | inhibition, % at 5 µM | 0.2% of 62,000 active
FXIa mix inh – blocks human factor XIa in pooled compound mixtures; P03951; inhibition, % at 5 µM; 0.19% of 62,000 active; purified FXIa, fluorogenic substrate;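 note: each value is inhibition by a whole ten-compound pool holding the compound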
Target sequence (P03951 19-387 limits assumed): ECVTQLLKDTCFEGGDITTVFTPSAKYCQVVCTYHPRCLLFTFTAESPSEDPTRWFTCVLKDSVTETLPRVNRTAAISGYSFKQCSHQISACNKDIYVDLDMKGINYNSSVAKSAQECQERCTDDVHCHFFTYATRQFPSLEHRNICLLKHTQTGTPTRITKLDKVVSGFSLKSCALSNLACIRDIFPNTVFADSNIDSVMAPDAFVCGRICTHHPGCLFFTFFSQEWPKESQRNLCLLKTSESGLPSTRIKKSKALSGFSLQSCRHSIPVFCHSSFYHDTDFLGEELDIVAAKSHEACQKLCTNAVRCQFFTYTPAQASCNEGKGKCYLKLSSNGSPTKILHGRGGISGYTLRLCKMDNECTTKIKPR
Target sequence (P03951 388-625 limits assumed): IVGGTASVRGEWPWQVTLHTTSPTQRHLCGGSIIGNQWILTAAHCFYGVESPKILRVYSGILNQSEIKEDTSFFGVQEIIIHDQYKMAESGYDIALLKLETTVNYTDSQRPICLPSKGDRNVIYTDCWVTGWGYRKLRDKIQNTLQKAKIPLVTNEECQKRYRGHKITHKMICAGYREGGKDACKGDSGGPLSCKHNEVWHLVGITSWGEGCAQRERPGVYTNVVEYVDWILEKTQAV
Numbers stand for hits; 0 = inactive; - = not tested or not shown. Cut-off read from the data, not from the text of the source, unless noted: active = inhibition above about 20% (passing the limit was not always enough); inactive = the rest.

SMILES	mHtt clearance	C1s inh	AP complement	Cathepsin G inh	FXIIa inh mix	FXIa mix inh
CCC(C)(C)n1nnnc1C(c1ccc(OC)c(OC)c1)N1CCN(c2ccc(F)cc2)CC1 (stereo not drawn)	0	0	0	0	48	0
Cn1c(=O)[nH]c(=O)c2c1nc(Br)n2CC(O)c1ccccc1 (stereo not drawn)	0	0	42	0	0	0
CCCCNC(=O)CN1C(=O)C(CC)Oc2ccc(Cl)cc21 (stereo not drawn)	0	0	0	0	20	0
O=C(NC(=O)c1ccc(Cl)cc1)Nc1cc(N2CCCCC2)ncn1	0	0	0	0	0	0
O=C(COc1ccc(Cl)cc1)OCC(=O)N1CCCCCC1	-	0	0	0	0	27.0
O=C(Nc1cnc2ccccc2c1)c1cccc(-n2cnnn2)c1	0	0	0	0	0	0
CCn1cc(SCC(=O)NCc2ccc3c(c2)OCO3)c2ccccc21	-	0	0	0	0	0
CC1CCCCC1N1CCN(C(=O)c2cccc(F)c2)CC1 (stereo not drawn)	0	0	0	0	0	0
COc1ccc(S(=O)(=O)N(CC(=O)NC2CC2)C2CCCCC2)cc1Cl	0	0	0	0	0	0
CC1(C)CCCN(C(=O)c2coc(=O)c(Br)c2)C1	-	0	0	0	0	0
COc1ccc(OC)c(Nc2nc(-c3cccs3)cs2)c1	0	0	0	0	0	0
COc1cccc(Oc2cncnc2-c2ccc(OC)cc2O)c1	73	0	0	0	0	0
Cc1ccccc1CS(=O)(=O)c1nnc([C@H](CC(C)C)NC(=O)OC(C)(C)C)o1	-	0	0	21	0	0
COc1cccc(N(C(=O)Cn2nnc3ccccc32)C(C(=O)NCc2ccco2)c2cccnc2)c1 (stereo not drawn)	-	0	0	0	0	0
CC1(C)C2(C#N)C(N)=NC3(OCCO3)C12C#N (stereo not drawn)	0	-	-	-	-	-
Cc1ccc(NS(=O)(=O)c2cc(C(=O)O)ccc2Cl)c(C)c1	72	0	0	0	0	0
Cc1ccc(CCNC(=O)C2CCCN(S(=O)(=O)c3cnc[nH]3)C2)cc1 (stereo not drawn)	70	0	0	0	0	0
O=C(c1cn(-c2ccccc2)nc1-c1ccncc1)n1nnc2ccccc21	-	0	0	0	58	87
CC[C@@H](C)[C@H](NC(=O)OC(C)(C)C)c1nnc(S(=O)(=O)Cc2cc(C)ccc2C)o1	-	0	0	27	0	0
Nc1ccn(-c2ccc(Cl)cc2)c(=O)c1	0	0	0	0	0	0
CCCc1cc(C(=O)Nc2sc(C)c(CC)c2C#N)no1	-	0	0	0	0	0
COCCn1c(CCC(=O)O)nc2c1c(=O)[nH]c(=O)n2CC(C)C	0	0	0	0	0	0
COc1ccc2[nH]c(=O)c(CN(Cc3cccs3)Cc3nnnn3C(C)(C)C)cc2c1	-	0	0	0	0	22
O=C(NCCc1ccc(Cl)cc1)C1CCCN(S(=O)(=O)c2cnc[nH]2)C1 (stereo not drawn)	-	0	0	0	0	0
Cc1ccc(CS(=O)(=O)CCC(=O)NCCCN2CCCC2=O)cc1	0	0	0	0	22	0
SMILES	mHtt clearance	C1s inh	AP complement	Cathepsin G inh	FXIIa inh mix	FXIa mix inh
CCC1S/C(=N/C(=O)NC2CCCCC2)NC1=O (stereo not drawn)	0	-	-	-	-	-
COCCCNC(=O)CCn1c(=O)c2ccccc2n(CC(=O)Nc2cc(Cl)ccc2C)c1=O	0	0	0	0	0	0
CC1=Nn2c(nnc2C2CCCCC2)SC1	-	0	0	0	0	0
CC(C)[C@H](NC(=O)OC(C)(C)C)c1nnc(S(=O)(=O)Cc2c(F)cccc2Cl)o1	-	0	0	38	0	0
O=C(c1ccco1)N1CCCN(C(=O)c2ccco2)CC1	-	0	0	0	0	0
Cn1nnc2cc(C(=O)N3CCN(c4ccccc4)CC3)ccc21	80	0	0	0	0	0
COc1ccc(NC(=O)C2CC(=O)N(c3cc(C)ccc3C)C2)cc1 (stereo not drawn)	0	0	0	0	0	66.9
CCn1c(-c2ccc(OC)c(OC)c2)n[nH]c1=S	0	0	0	0	0	0
CC1Cc2cc(/C(O)=C3/C(=O)C(=O)N(CCN4CCOCC4)C3c3cccc(O)c3)ccc2O1 (stereo not drawn)	-	0	0	0	0	0
Cc1ccc(OC(=O)C(F)(F)F)c2c1NCCC2	-	0	35	0	0	0
COc1cccc(-c2cc(C(=O)NCc3ccc(Cl)cc3)no2)c1	0	0	0	0	0	0
Cc1ccccc1Cn1nc(C)c(NC(=O)c2noc3c2CCc2ccccc2-3)c1C	0	0	0	72	0	0
O=C(c1ccco1)N1CCN=C1SCc1c(F)cccc1Cl	0	0	0	0	0	29
COc1ccc2c(c1)CCc1c(C(=O)NCc3cccnc3)noc1-2	0	0	0	87	0	0
